Results reported in ChEMBL document CHEMBL5058577, “EUbOPEN Chemogenomics Library 2 (Multiplex)” (2022).

System: U2OS
Test: Multiplex assay against U2OS
Type: toxicity, cell-based
Details: human
In short: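 Tubulin, mitochondrial-mass and membrane-permeability phenotypes are per cents of healthy-nucleus cells. Cells were gated by CellPathfinder machine learning into Hoechst high-intensity objects or normal cells, normal cells into healthy, pyknosed or fragmented nuclei, and pyknosed cells into mitotic or apoptotic. Before that, live cells stained at seeding with Hoechst33342, BioTracker Green Microtubule Cytoskeleton Dye, MitoTracker Red and Annexin V Alexa Fluor 680 were imaged on a CQ1 microscope at 37°C and 5% CO2 after compound addition.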

[1] = 12 h, 1 µM, compound concentration 1 uM, replicate 1
[2] = 12 h, 1 µM, compound concentration 1 uM, replicate 2
[3] = 12 h, 10 µM, compound concentration 10 uM, replicate 1
[4] = 12 h, 10 µM, compound concentration 10 uM, replicate 2
[5] = 24 h, 1 µM, compound concentration 1 uM, replicate 1
[6] = 24 h, 1 µM, compound concentration 1 uM, replicate 2
[7] = 24 h, 10 µM, compound concentration 10 uM, replicate 1
[8] = 24 h, 10 µM, compound concentration 10 uM, replicate 2
[9] = 48 h, 1 µM, compound concentration 1 uM, replicate 1
[10] = 48 h, 1 µM, compound concentration 1 uM, replicate 2
[11] = 48 h, 10 µM, compound concentration 10 uM, replicate 1
[12] = 48 h, 10 µM, compound concentration 10 uM, replicate 2

Compound: COc1cc2nc(N3CCN(C(=O)c4ccco4)CC3)nc(N)c2cc1OC.Cl [PRAZOSIN HYDROCHLORIDE]
- Population Apoptotic (%) [1]: 88%
- Population Fragmented Nuclei (%) [1]: 21%
- Population Healthy Nuclei (%) [1]: 70%
- Population Hoechst High Intensity Objects (%) [1]: 2%
- Population Membrane Permeable-Phenotype (%) [1]: 4%
- Population Mitochondria Different-Phenotype (%) [1]: 2%
- Population Mitotic Cells (%) [1]: 11%
- Population Normal (%) [1]: 97%
- Population Pyknosed Nuclei (%) [1]: 7%
- Population Tubulin-Different-Phenotype (%) [1]: 1%
- Total Cell Count [1]: 235
- Population Apoptotic (%) [2]: 94%
- Population Fragmented Nuclei (%) [2]: 18%
- Population Healthy Nuclei (%) [2]: 69%
- Population Hoechst High Intensity Objects (%) [2]: 1%
- Population Membrane Permeable-Phenotype (%) [2]: 5%
- Population Mitochondria Different-Phenotype (%) [2]: 7%
- Population Mitotic Cells (%) [2]: 5%
- Population Normal (%) [2]: 98%
- Population Pyknosed Nuclei (%) [2]: 12%
- Population Tubulin-Different-Phenotype (%) [2]: 8%
- Total Cell Count [2]: 159
- Population Apoptotic (%) [3]: 86%
- Population Fragmented Nuclei (%) [3]: 25%
- Population Healthy Nuclei (%) [3]: 67%
- Population Hoechst High Intensity Objects (%) [3]: 3%
- Population Membrane Permeable-Phenotype (%) [3]: 12%
- Population Mitochondria Different-Phenotype (%) [3]: 2%
- Population Mitotic Cells (%) [3]: 13%
- Population Normal (%) [3]: 96%
- Population Pyknosed Nuclei (%) [3]: 7%
- Population Tubulin-Different-Phenotype (%) [3]: 6%
- Total Cell Count [3]: 216
- Population Apoptotic (%) [4]: 72%
- Population Fragmented Nuclei (%) [4]: 15%
- Population Healthy Nuclei (%) [4]: 74%
- Population Hoechst High Intensity Objects (%) [4]: 0%
- Population Membrane Permeable-Phenotype (%) [4]: 4%
- Population Mitochondria Different-Phenotype (%) [4]: 5%
- Population Mitotic Cells (%) [4]: 27%
- Population Normal (%) [4]: 99%
- Population Pyknosed Nuclei (%) [4]: 9%
- Population Tubulin-Different-Phenotype (%) [4]: 7%
- Total Cell Count [4]: 114
- Population Apoptotic (%) [5]: 95%
- Population Fragmented Nuclei (%) [5]: 22%
- Population Healthy Nuclei (%) [5]: 69%
- Population Hoechst High Intensity Objects (%) [5]: 1%
- Population Membrane Permeable-Phenotype (%) [5]: 8%
- Population Mitochondria Different-Phenotype (%) [5]: 2%
- Population Mitotic Cells (%) [5]: 4%
- Population Normal (%) [5]: 98%
- Population Pyknosed Nuclei (%) [5]: 7%
- Population Tubulin-Different-Phenotype (%) [5]: 4%
- Total Cell Count [5]: 273
- Population Apoptotic (%) [6]: 100%
- Population Fragmented Nuclei (%) [6]: 15%
- Population Healthy Nuclei (%) [6]: 74%
- Population Hoechst High Intensity Objects (%) [6]: 0%
- Population Membrane Permeable-Phenotype (%) [6]: 10%
- Population Mitochondria Different-Phenotype (%) [6]: 5%
- Population Mitotic Cells (%) [6]: 0%
- Population Normal (%) [6]: 100%
- Population Pyknosed Nuclei (%) [6]: 10%
- Population Tubulin-Different-Phenotype (%) [6]: 9%
- Total Cell Count [6]: 188
- Population Apoptotic (%) [7]: 78%
- Population Fragmented Nuclei (%) [7]: 23%
- Population Healthy Nuclei (%) [7]: 68%
- Population Hoechst High Intensity Objects (%) [7]: 2%
- Population Membrane Permeable-Phenotype (%) [7]: 8%
- Population Mitochondria Different-Phenotype (%) [7]: 6%
- Population Mitotic Cells (%) [7]: 21%
- Population Normal (%) [7]: 97%
- Population Pyknosed Nuclei (%) [7]: 7%
- Population Tubulin-Different-Phenotype (%) [7]: 6%
- Total Cell Count [7]: 244
- Population Apoptotic (%) [8]: 85%
- Population Fragmented Nuclei (%) [8]: 13%
- Population Healthy Nuclei (%) [8]: 71%
- Population Hoechst High Intensity Objects (%) [8]: 1%
- Population Membrane Permeable-Phenotype (%) [8]: 7%
- Population Mitochondria Different-Phenotype (%) [8]: 5%
- Population Mitotic Cells (%) [8]: 14%
- Population Normal (%) [8]: 98%
- Population Pyknosed Nuclei (%) [8]: 15%
- Population Tubulin-Different-Phenotype (%) [8]: 4%
- Total Cell Count [8]: 138
- Population Apoptotic (%) [9]: 94%
- Population Fragmented Nuclei (%) [9]: 16%
- Population Healthy Nuclei (%) [9]: 74%
- Population Hoechst High Intensity Objects (%) [9]: 2%
- Population Membrane Permeable-Phenotype (%) [9]: 6%
- Population Mitochondria Different-Phenotype (%) [9]: 2%
- Population Mitotic Cells (%) [9]: 5%
- Population Normal (%) [9]: 97%
- Population Pyknosed Nuclei (%) [9]: 9%
- Population Tubulin-Different-Phenotype (%) [9]: 2%
- Total Cell Count [9]: 388
- Population Apoptotic (%) [10]: 100%
- Population Fragmented Nuclei (%) [10]: 15%
- Population Healthy Nuclei (%) [10]: 77%
- Population Hoechst High Intensity Objects (%) [10]: 1%
- Population Membrane Permeable-Phenotype (%) [10]: 7%
- Population Mitochondria Different-Phenotype (%) [10]: 7%
- Population Mitotic Cells (%) [10]: 0%
- Population Normal (%) [10]: 98%
- Population Pyknosed Nuclei (%) [10]: 7%
- Population Tubulin-Different-Phenotype (%) [10]: 5%
- Total Cell Count [10]: 266
- Population Apoptotic (%) [11]: 96%
- Population Fragmented Nuclei (%) [11]: 20%
- Population Healthy Nuclei (%) [11]: 71%
- Population Hoechst High Intensity Objects (%) [11]: 1%
- Population Membrane Permeable-Phenotype (%) [11]: 5%
- Population Mitochondria Different-Phenotype (%) [11]: 2%
- Population Mitotic Cells (%) [11]: 3%
- Population Normal (%) [11]: 98%
- Population Pyknosed Nuclei (%) [11]: 8%
- Population Tubulin-Different-Phenotype (%) [11]: 3%
- Total Cell Count [11]: 341
- Population Apoptotic (%) [12]: 94%
- Population Fragmented Nuclei (%) [12]: 15%
- Population Healthy Nuclei (%) [12]: 76%
- Population Hoechst High Intensity Objects (%) [12]: 2%
- Population Mitochondria Different-Phenotype (%) [12]: 6%
- Population Mitotic Cells (%) [12]: 5%
- Population Normal (%) [12]: 97%
- Total Cell Count [12]: 208
